Measured values reported in ChEMBL document CHEMBL1130315 (J Med Chem, 1997).

Assays:
[1] = target: Sodium-dependent dopamine transporter (Rattus norvegicus, UniProt P23977); assay: Binding affinity was evaluated using [3H]WIN-35428 binding to dopamine transporter (DAT) in rat caudate-putamen; type: tissue-based
Sigma 2 receptor = assay: Binding affinity was evaluated using [3H]-DTG binding to sigma-2 receptor from rat liver
In short: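 Rat liver membranes (male Sprague-Dawley), 160 μg protein, with 5 nM [3H]DTG plus 1 μM dextrallorphan to mask σ1 sites; 50 mM Tris-HCl pH 8.0, 120 min at 25 °C. Nonspecific binding with 10 μM haloperidol; filtration on poly(ethylenimine)-soaked glass fiber filters, scintillation counting.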

[2] = target: Sodium-dependent dopamine transporter (Rattus norvegicus) (UniProt P23977); assay: Binding constant(Bmax) of [3H]WIN-35428 at saturation in rat caudate-putamen tissue preincubated in buffer at 100 nM (Dopamine transporter); type: tissue-based
Sequence of Sodium-dependent dopamine transporter (Rattus norvegicus) (P23977 whole entry): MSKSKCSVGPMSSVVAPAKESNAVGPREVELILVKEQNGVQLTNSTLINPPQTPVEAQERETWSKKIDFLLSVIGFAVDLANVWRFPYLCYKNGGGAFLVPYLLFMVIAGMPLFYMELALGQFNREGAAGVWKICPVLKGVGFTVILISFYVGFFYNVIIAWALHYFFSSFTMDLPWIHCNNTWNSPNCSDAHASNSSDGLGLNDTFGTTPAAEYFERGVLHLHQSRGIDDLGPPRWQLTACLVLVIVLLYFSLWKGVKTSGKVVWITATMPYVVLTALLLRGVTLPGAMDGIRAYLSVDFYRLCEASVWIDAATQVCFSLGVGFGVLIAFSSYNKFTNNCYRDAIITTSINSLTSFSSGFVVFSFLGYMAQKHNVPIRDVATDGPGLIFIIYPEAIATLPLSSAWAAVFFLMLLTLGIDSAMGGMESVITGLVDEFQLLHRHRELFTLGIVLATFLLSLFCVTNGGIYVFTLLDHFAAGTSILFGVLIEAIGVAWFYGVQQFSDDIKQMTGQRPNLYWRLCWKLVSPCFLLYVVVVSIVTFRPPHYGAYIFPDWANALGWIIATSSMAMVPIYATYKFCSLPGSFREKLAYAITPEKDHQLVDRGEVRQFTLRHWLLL
In short: (§1)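 Rat caudate-putamen homogenate in Krebs-HEPES buffer pH 7.4, preincubated 1 h on ice with buffer alone, 100 nM or 10 μM ligand, then washed by two centrifugations. Twelve-point saturation with 0.1–25 nM [3H]WIN 35,428, 1 h on ice; filtration. Bmax and KD fitted by nonlinear least squares across replicate experiments, with standard errors; protein by modified Lowry.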

[3] = target: Sodium-dependent dopamine transporter (Rattus norvegicus) (UniProt P23977); assay: Binding constant(Bmax) of [3H]WIN-35428 at saturation in rat caudate-putamen tissue pre-incubated in buffer at 10 uM (Dopamine transporter); type: tissue-based; in short: as §1
[4] = target: Sodium-dependent dopamine transporter (Rattus norvegicus) (UniProt P23977); assay: Binding constant(Bmax) of [3H]WIN-35428 at saturation in rat caudate-putamen tissue pre-incubated in buffer (Dopamine transporter); type: tissue-based; in short: as §1

Sequence of Sodium-dependent dopamine transporter (P23977 whole entry): as above

Which IC50 [1] does the source give for `CC1CN(CCCn2c3ccccc3c3cc(N=C=S)ccc32)CC(C)N1C` (stereo not drawn) here?
Its IC50 is 1330 nM.

Which IC50 (Sigma 2 receptor) does the source give for `C[C@@H]1CN(CCCn2c3ccccc3c3ccccc32)C[C@H](C)N1` [RIMCAZOLE] here?
The IC50 was 386 nM.

And the IC50 [1]?
Its IC50 is 57.6 nM.

Which IC50 (Sigma 2 receptor) does the source give for `CC1CN(CCCn2c3ccccc3c3ccccc32)CC(C)N1CCCN=C=S` (stereo not drawn) here?
The IC50 was 877 nM.

And the IC50 [1]?
The IC50 was 523 nM.

Which results are given for `CC1CN(CCCn2c3ccccc3c3ccccc32)CC(C)N1CCN=C=S` (stereo not drawn)?
IC50 (Sigma 2 receptor): 1440 nM; IC50 [1]: 1250 nM

What does the source list for `C[C@H]1CN(CCCn2c3ccccc3c3ccccc32)C[C@H](C)N1C`?
IC50 (Sigma 2 receptor): 294 nM; IC50 [1]: 244 nM

For `CC1CN(CCCn2c3ccccc3c3ccccc32)CC(C)N1CCCCCCN=C=S` (stereo not drawn), which IC50 (Sigma 2 receptor) is on record?
Its IC50 is 211 nM.

What about the Bmax (fM (mg of protein)-1) [2] of the same compound?
The Bmax (fM (mg of protein)-1) was 167.

And the Bmax (fM (mg of protein)-1) [3]?
Its Bmax (fM (mg of protein)-1) is 6.65.

What about the Bmax (fM (mg of protein)-1) [4] of the same compound?
Its Bmax (fM (mg of protein)-1) is 537.
